A selection follows.
Ecoli WT growth: growth inhibitors of wild type E. coli, primary screen, strain BW25113 wild type, absorbance readout; E. coli BW25113 growth inhibition, OD600; inhibition, % at 10 µM; 0.05% of 20,000 active; AID 552, 2006; in the data active = inhibition above about 40%;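 also: bacteria exposed to compound for 20 hours at 37 °C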
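System: bacterial strain in a whole-cell growth screen; medium: LB broth with 50 µg/mL kanamycin; detection: absorbance at 615 nm; schedule: 20 h exposure, 37 °C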
* marks the source's active call; other numbers are inactive results.

SMILES	Ecoli WT growth
CCOC(=O)c1c(N)n[nH]c1-c1ccc(OC)cc1	-7
CCN(CC)c1nc2cc(OC)ccc2cc1C#N	-2
CC(C)NC(=O)c1ccc(-c2ccccc2C(F)(F)F)o1	-14
Cn1c(=O)n(Cc2ccco2)c(=N)c2c3c(sc21)CCC3	-15
O=C(c1ccc(Cl)c(Cl)c1)N1CCOCC1	8
O=C(Cn1nnc(-c2ccncc2)n1)Nc1ccc2c(c1)CCC2	-3
COc1cccc(C2C(C(=O)c3cc4ccccc4o3)=C(O)C(=O)N2CCN(C)C)c1OC (stereo unspecified)	0
CC(=O)c1cccc(NC(=O)C2CCN(S(C)(=O)=O)CC2)c1	6
CC(=O)Nc1ccc(S(=O)(=O)Nc2cc(C)c(-n3nc4ccccc4n3)cc2O)cc1	-23
CCn1c(C)nc2cc(C(=O)OCCC(F)(F)F)ccc21	0
Cc1nnc(NC(=O)c2ccccc2F)s1	4
O=C(CSc1nnc(-c2ccc(Br)o2)n1Cc1ccccc1)c1ccccc1F	4
CCOC(=O)c1c(C2CC2)csc1NC(C)=O	-8
Cc1cc(C)n(S(=O)(=O)c2cc(C(=O)O)c(Cl)cc2Cl)n1	7
COc1c(Br)cc2c(C)c(C(=O)O)oc2c1Br	12
CCc1ccc(CNc2ccc(N3CCN(C(C)=O)CC3)cc2)cc1	-20
CCc1c(C(=O)Nc2nnc(C3CC3)s2)csc1C	-13
c1ccc(C2=Nn3c(nnc3-c3n[nH]c4c3CCC4)SC2)cc1	-8
CC(C)N(Cc1nc(-c2ccccc2)no1)C(=O)c1ccc(Br)o1	-18
O=C(c1cc2ccccc2o1)c1cccs1	-12
CCCCn1c(SCc2ccc(Cl)cc2)nc2c1c(=O)[nH]c(=O)n2C	-2
COc1ccc2c(c1)c(=O)oc1c(C)c3occ(C)c3cc12	-20
CC(=O)c1c(C)[nH]c(C(=O)OCc2nnc(-c3ccccc3)o2)c1C	0
O=C(c1csc2ccccc12)n1cccn1	-8
Cc1nn2c(-c3cccc(NC(=O)CSc4nc5ccccc5o4)c3)nnc2c2ccccc12	5
SMILES	Ecoli WT growth
COc1cc(NS(=O)(=O)N2CCCC2)cc(OC)c1OC	-7
CCOC(=O)c1ccccc1NC(=O)Cn1cnc2c(cnn2-c2ccc(OC)cc2)c1=O	-1
Cc1ccc(Cn2c(C(=O)NCCCN3CCOCC3)cc3sccc32)cc1	-6
CN1CCN(C(=O)c2ccccc2-c2nc(-c3ccc(Cl)cc3)no2)CC1	-26
COc1ccc(-c2cc(C(=O)Nc3ccc(C)cc3)no2)cc1	8
O=C(NCc1ccc(Cl)cc1)c1ccc(COCC(F)(F)F)o1	6
O=C(CSc1ncnc2c1cnn2Cc1ccccc1)Nc1ccc2c(c1)OCCO2	7
CCOc1cc(S(=O)(=O)N2CCN(CC)CC2)ccc1Cl	5
COc1ccc2[nH]c(=O)c(CN(CC3CCCO3)C(=O)Nc3ccc(F)cc3)cc2c1 (stereo unspecified)	9
COc1ccc(N(C)C(=O)CCS(=O)(=O)c2cccc3nonc23)cc1	3
CCc1nnc(NC(=O)c2cnccn2)s1	-19
CCOC(=O)c1sc(N2C(=O)C(O)=C(C(=O)c3ccco3)C2c2ccccc2)nc1C (stereo unspecified)	-3
Cc1ccccc1-c1cc(-c2ccccc2O)n[nH]1	-8
CCOC(=O)C1=C(C)Nc2nnnn2C1c1c[nH]c2ccccc12 (stereo unspecified)	-2
COc1ccc(NC2C=CS(=O)(=O)C2)c(OC)c1 (stereo unspecified)	-21
O=C(Nc1ccc2c(c1)OCO2)c1cccc(S(=O)(=O)N2CCCC2)c1	-9
COc1cccc(-c2nnc(NC(=O)Cc3cccs3)s2)c1	-6
O=S1(=O)C=CC(Nc2cccc(Cl)c2)C1 (stereo unspecified)	0
COc1ccccc1-c1nc(SCc2ccccn2)n[nH]1	-5
CC(=O)N(c1ccc(N(C(C)=O)S(=O)(=O)c2cccs2)cc1)S(=O)(=O)c1cccs1	-1
O=C(O)CCCC(=O)Nc1nc(-c2ccc(F)cc2)cs1	-1
O=C(Nc1ccccc1N1CCCC1)c1cccnc1	-5
O=C(COC(=O)C1(c2ccccc2F)CCCC1)NC1CCS(=O)(=O)C1 (stereo unspecified)	7
COc1ccc(S(=O)(=O)NC(CC(=O)NCc2ccco2)c2ccco2)cc1 (stereo unspecified)	7
COC(=O)c1ccc(C(=O)OC)c(NC(=O)Nc2ccc3c(c2)OCO3)c1	-5
SMILES	Ecoli WT growth
COc1ccc(C(=O)Nc2ccc(S(=O)(=O)NC(C)=O)cc2)cc1	3
COC(=O)c1ccccc1NC(=O)C1CCCN(S(C)(=O)=O)C1 (stereo unspecified)	-18
Cc1ccc2cc(CN(CC3CCCO3)S(=O)(=O)c3ccc4c(c3)OCCO4)c(=O)[nH]c2c1C (stereo unspecified)	-3
C[C@H](NC(=O)Nc1ccccc1F)C(=O)O	-1
CCC(=O)N/C(N)=N/c1nc(C)c2cc(OC)ccc2n1	12
COc1ccccc1N1CCN(S(=O)(=O)c2c(C)ccc3nsnc23)CC1	-6
CC1Oc2ccccc2N(CC(=O)NCc2cccs2)C1=O (stereo unspecified)	-4
COC(=O)c1[nH]c2ccc(C)cc2c1NC(=O)CN1CCC(C)CC1	-1
O=C(NC1(C(F)(F)F)NC(=O)N(Cc2cccnc2)C1=O)c1cccs1 (stereo unspecified)	-16
Cc1ccc2cc(CN(Cc3ccc(F)cc3)Cc3nnnn3C3CCCC3)c(=O)[nH]c2c1	1
CCN(CC)Cc1csc(C(N)=O)c1	-1
CCSc1nc(O)c(C2OC(=O)c3c2ccc(OC)c3OC)c(=O)n1-c1ccccc1 (stereo unspecified)	-3
CS(=O)(=O)N(CCc1ccccc1)CC(=O)N1CCN(Cc2ccc3c(c2)OCO3)CC1	-22
CCn1c(SCC(=O)c2ccc(NS(=O)(=O)c3ccccc3)cc2)nnc1-c1cccs1	-4
COc1ccccc1C1/C(=C(/O)c2ccccc2)C(=O)C(=O)N1CC(C)C (stereo unspecified)	-2
CC(=O)Nc1ccc(S(=O)(=O)N2CCN(C(=O)N3CCCCCC3)CC2)cc1	-17
